Measured values as given in publication PMC6396318 (Journal of the American Chemical Society, 2019).
Read-outs that look alike come from different tables or passages of the source. Marks after values point to notes of the source that are not given here.

Assays:
[1] = Indiscriminate thiol reactivity assay with cysteine; type: physicochemical; conditions: for Cysteine adduct formation: incubated with cysteine for 23 h, LC–MS; for Cysteine adduct pH 5.5 / Cysteine adduct pH 7.5 / Cysteine adduct pH 8.0: 23 h incubation with 10 mM cysteine at 37 °C, LC–MS UV trace
Outline: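 Test compound was incubated with 10 mM cysteine in buffer at pH 5.5, 7.5 or 8.0 for 23 h at 37 °C. Cysteine adduct formation was quantified from the LC–MS UV trace.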

[2] = Indiscriminate thiol reactivity assay with GSH; type: physicochemical; conditions: 23 h incubation with 5 mM GSH at 37 °C, LC–MS UV trace
Outline: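 Test compound was incubated with 5 mM GSH in buffer at 37 °C for 23 h. Adduct formation was quantified from the LC–MS UV trace.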

hCatK [3] = target: T1, hCatK (Homo sapiens, UniProt P43235); assay: Kinetic evaluation of covalent inhibitors; type: biochemical
T1 sequence (P43235 115-329): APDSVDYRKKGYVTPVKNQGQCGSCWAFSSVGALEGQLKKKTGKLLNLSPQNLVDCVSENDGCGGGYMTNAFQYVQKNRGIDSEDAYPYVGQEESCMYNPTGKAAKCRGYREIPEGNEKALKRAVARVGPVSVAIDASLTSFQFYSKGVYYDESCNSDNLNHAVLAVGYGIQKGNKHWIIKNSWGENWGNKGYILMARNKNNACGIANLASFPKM
Outline: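 Recombinant hCatK (100 pM) was used with 4 μM Z-FR-AMC at 26 °C. The reaction was started by adding enzyme to substrate plus test compound. Progress curves of substrate hydrolysis were fitted to derive kinetic constants. Values are mean ± SD of one representative experiment measured in triplicate.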

hCatK [4] = target: T1, hCatK; assay: In vitro inhibition assay, fluorogenic substrate; type: biochemical
Outline: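 Fluorogenic substrate was then added and proteolytic activity read. Values are mean ± SD of one representative experiment measured in triplicate. Selectivity was taken from IC50 values across these proteases.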

hCatK [5] = target: T1, hCatK; assay: Reversibility of inhibition; type: biochemical; conditions: 300-fold dilution into Z-FR-AMC
Outline: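 Jump dilution: recombinant hCatK was preincubated with test compound at high concentration to fully occupy the active site. The mixture was then diluted 300-fold into Z-FR-AMC solution. Progress curves of hCatK activity were recorded to detect recovery of substrate hydrolysis. E-64 served as control.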

human osteoclasts (OCs) [6] = assay: Bone resorption by osteoclasts cultured on cortical bone slices; type: cell-based
Outline: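 Human CD14+ monocytes were seeded on bone slices, with M-CSF added on day 0 and RANKL on day 3 to drive osteoclast maturation. Medium containing test compound or DMSO was refreshed on days 7, 10, 13 and 16. On day 21 the cells were washed off and lysed. Resorption pits (trenches vs pits) were stained with Coomassie Brilliant Blue, and total resorption area was quantified.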

CatK [7] = target: T2, CatK (Homo sapiens, UniProt P43235); assay: Cathepsin K activity in osteoclast lysates; type: cell-based; conditions: lysates treated with BMV109; increase with ODN ascribed to displacement by probe
T2 sequence (P43235 115-329): T1 sequence (P43235 115-329)

human osteoclasts (OCs) [8] = assay: TRAcP staining and counting of mature OCs on plastic; type: cell-based; conditions: highest concentrations
[9] = cited from earlier work
rodentCatK = conditions: mice and rats; cited from earlier work
[10] = cited from earlier work; remark: listed apart in the source
CatK [11] = conditions: 100 nM; cited from earlier work
[12] = 100 pM hCatK, 4 μM Z-FR-AMC, 26 °C, reversible covalent

| Compound | Cysteine adduct pH 5.5 [1] | Cysteine adduct pH 7.5 [1] | Cysteine adduct pH 8.0 [1] | GSH adduct pH 7.5 [2] | Cysteine adduct formation [1] | other results |
| --- | --- | --- | --- | --- | --- | --- |
| CC#CC(=O)N1CCC[C@H]1c1nc(-c2ccc(C(=O)Nc3ccccn3)cc2)c2c(N)nccn12 [Acalabrutinib] | 19% | 98% | 97% | 95% | observed |  |
| CN(C)C/C=C/C(=O)Nc1cc2c(Nc3ccc(F)c(Cl)c3)ncnc2cc1O[C@H]1CCOC1 [Afatinib] | 92% | 98% | 95% | 94% | adduct formation that increases upon increasing the pH of the buffer |  |
| CC(C)C[C@H](NC(=O)[C@H]1O[C@@H]1C(=O)O)C(=O)NCCCCN=C(N)N [Compound E-64, E-64] | <1% | 68% | 79% | 64% | adduct formation that increases upon increasing the pH of the buffer | Ki (hCatK [3]; 100 pM hCatK, 4 μM Z-FR-AMC, 26 °C, irreversible covalent, mean ± SD): 11 ± 1.6 nM |

Continued, in another order:

| Cysteine adduct pH 5.5 [1] | Cysteine adduct pH 7.5 [1] | Cysteine adduct pH 8.0 [1] | GSH adduct pH 7.5 [2] | Compound | Cysteine adduct formation [1] | other results |
| --- | --- | --- | --- | --- | --- | --- |
| 9% | 99% | 96% | 91% | C=CC(=O)N1CCC[C@@H](n2nc(-c3ccc(Oc4ccccc4)cc3)c3c(N)ncnc32)C1 [Ibrutinib] | adduct formation that increases upon increasing the pH of the buffer |  |
| <1% | 17% | 48% | 0%^b | CC(C)(F)C[C@H](N[C@@H](c1ccc(-c2ccc(S(C)(=O)=O)cc2)cc1)C(F)(F)F)C(=O)NC1(C#N)CC1 [ODN, odanacatib] | adduct formation that increases upon increasing the pH of the buffer | IC50 (hCatK [4]): < 1 nM; Selectivity for CatK over related human cathepsins (hCatK [4]; from IC50 values of Table 2): selective for hCatK; Ki (hCatK [3]): 3.8 ± 2.7 nM; k5 (rate of covalent bond formation) (hCatK [3]; [12]): 0.12 ± 0.026 min⁻¹; k6 (rate of covalent bond dissociation) (hCatK [3]; [12]): 0.033 ± 0.0077 min⁻¹; Reversibility of hCatK inhibition (hCatK [5]): (fast) reversible inhibitor; Bone resorption morphology at 3 nM (human osteoclasts (OCs) [6]; 3 nM, 21 days culture, Coomassie staining): deep trenches; Bone resorption morphology at 15 nM (human osteoclasts (OCs) [6]; 15 nM, 21 days culture, Coomassie staining): shallow pits; Effective dose / concentrations inhibiting bone resorption (human osteoclasts (OCs) [6]; 21 days culture on bone slices): around 15 nM; Mature CatK activity in OC lysates (BMV109 labeling) (CatK [7]): strong increase of mature CatK activity; Number of OCs cultured on plastic (human osteoclasts (OCs) [8]): increase in the number of OCs; half-life [9]: 66 to 93 h; Reduction of apparent potency on rodentCatK compared to humanCatK (rodentCatK): up to 182 fold; Side effects in phase III clinical trials [10]: increased stroke risks and cardiovascular events; CatK expression upon ODN treatment (CatK [11]): significant increase in CatK expression; Number of OCs upon ODN treatment (CatK [11]): without an increase in the number of OCs |
